The source made the active and inactive calls. The calls are words filed in the database; no cut-off is given here.
Assays:
Type in all cases: functional
[1] = tested on: Acinetobacter baumannii; assay: Potentiation of minocycline-induced antibacterial activity against multidrug-resistant Acinetobacter baumannii AB030 at 4 ug/ml after 18 hrs by checkerboard assay
How it was run: (§1)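 Checkerboard in Mueller-Hinton broth: antibiotic serially diluted along one axis and adjuvant along the other (10 × 7 matrix). Inoculum from a 0.5 McFarland saline suspension diluted 1:50 in MHB; 18 h at 37 °C, then plate read. MIC is the lowest concentration with no growth. FIC of each agent is its concentration in a no-growth well divided by its MIC alone; FIC index is the sum of both. FIC index ≤0.5 counts as synergy.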

[2] = tested on: Pseudomonas aeruginosa; assay: Induction of cytoplasmic membrane depolarization in Pseudomonas aeruginosa PAO1 up to 1200 secs by diSC3-5 staining based fluorescence assay
How it was run: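 Mid-log PAO1 washed in 5 mM HEPES pH 7.4 with 20 mM glucose and resuspended to OD600 0.05. Cells were loaded with 0.2 mM EDTA and 0.4 µM diSC3-5 for 2 h at 37 °C in the dark, then equilibrated with 100 mM KCl for 30 min. Agent was added and fluorescence followed at 622/670 nm; agents tested at 32 µg/mL.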

[3] = tested on: Pseudomonas aeruginosa; assay: Potentiation of erythromycin-induced antibacterial activity against Pseudomonas aeruginosa PAO1 at 4 ug/ml after 18 hrs by checkerboard assay; how it was run: as §1
[4] = tested on: Pseudomonas aeruginosa; assay: Potentiation of rifampicin-induced bactericidal activity against Pseudomonas aeruginosa PAO1 at 0.125 times antibacterial MIC after 90 mins
How it was run: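 Combination time-kill in PAO1 (LB, 37 °C). Aliquots taken at 0–360 min, serially diluted in PBS, plated on LB agar, and CFU counted after 20 h at 37 °C.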

[5] = tested on: Pseudomonas aeruginosa; assay: Potentiation of gentamicin-induced antibacterial activity against Pseudomonas aeruginosa PAO1 at 4 ug/ml after 18 hrs by checkerboard assay; how it was run: as §1
[6] = tested on: Escherichia coli; assay: Antibacterial activity against gentamicin-resistant Escherichia coli isolate CAN-ICU 61714 after 18 hrs by microtiter dilution assay; conditions: isolate CAN-ICU 61714, 18 h
How it was run: (§2)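 Broth microdilution following CLSI guidelines. An overnight culture was adjusted to 0.5 McFarland in saline, then diluted 1:50 in Mueller-Hinton broth. This inoculum was added in equal volume to 2-fold serial dilutions of agent in MHB and incubated 18 h at 37 °C. MIC was the lowest concentration with no visible growth.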

[7] = tested on: Pseudomonas aeruginosa; assay: Synergistic antibacterial activity against Pseudomonas aeruginosa PAO1 after 18 hrs in presence of rifampicin by checkerboard assay; conditions: PAO1, 18 h
How it was run: (§3)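 Checkerboard in MHB: antibiotic diluted along one axis and adjuvant along the other (10 × 7 matrix). Inoculum was a 1:50 dilution in MHB of a 0.5 McFarland saline suspension; incubated 18 h at 37 °C. Each FIC = concentration in the no-growth well divided by the MIC alone; FIC index = sum of both FICs. ≤0.5 synergy, 0.5–4 no interaction, ≥4 antagonism.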

[8] = tested on: Pseudomonas aeruginosa; assay: Potentiation of minocycline-induced antibacterial activity against multidrug/extremely drug-resistant/colistin-susceptible Pseudomonas aeruginosa isolate 100036 at 4 ug/ml after 18 hrs by checkerboard assay; how it was run: as §1
[9] = tested on: Pseudomonas aeruginosa; assay: Potentiation of minocycline-induced antibacterial activity against multidrug/extremely drug-resistant/colistin-susceptible Pseudomonas aeruginosa isolate P262-101856 infected in Galleria mellonella assessed as mortality at 12.5 to 37.5 mg/kg after 24 hrs relative to control
How it was run: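 Galleria mellonella larvae (~250 mg, used within 7 days), 15 per group, injected with 10 µL XDR P. aeruginosa P262 suspension (1.0×10^3 CFU/mL in PBS). At 2 h, a single 10 µL injection of combination at 12.5 + 12.5, 25 + 25 or 37.5 + 37.5 mg/kg; PBS vehicle control. Kept at 37 °C and survival scored over 24 h.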

[10] = tested on: Streptococcus pneumoniae; assay: Antibacterial activity against Streptococcus pneumoniae ATCC 49619 after 18 hrs by microtiter dilution assay; conditions: ATCC 49619, 18 h
How it was run: (§4)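 Broth microdilution per CLSI. Overnight culture adjusted to 0.5 McFarland in saline, diluted 1:50 in Mueller-Hinton broth, and added to an equal volume of 2-fold serial compound dilutions in MHB. Incubated 18 h at 37 °C. MIC taken as the lowest concentration with no visible growth.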

[11] = tested on: Acinetobacter baumannii; assay: Antibacterial activity against multidrug-resistant Acinetobacter baumannii AB027 after 18 hrs by microtiter dilution assay; conditions: AB027, 18 h; how it was run: as §2
[12] = tested on: Pseudomonas aeruginosa; assay: Potentiation of minocycline-induced antibacterial activity against multidrug/extremely drug-resistant/colistin-susceptible Pseudomonas aeruginosa isolate 101885 at 4 ug/ml after 18 hrs by checkerboard assay; how it was run: as §1
[13] = tested on: Pseudomonas aeruginosa; assay: Synergistic antibacterial activity against Pseudomonas aeruginosa PAO1 after 18 hrs in presence of ceftazidime by checkerboard assay; conditions: PAO1, 18 h; how it was run: as §3
[14] = tested on: Acinetobacter baumannii; assay: Synergistic antibacterial activity against multidrug-resistant Acinetobacter baumannii AB030 after 18 hrs in presence of rifampicin by checkerboard assay; conditions: AB030, 18 h
How it was run: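 Checkerboard in MHB with a 10 × 7 matrix: antibiotic serially diluted along one axis, adjuvant along the other. Inoculum was a 1:50 dilution of a 0.5 McFarland suspension, incubated 18 h at 37 °C and read on a plate reader. Each FIC is the concentration in a no-growth well divided by the MIC alone; FIC index is their sum, with ≤0.5 taken as synergy.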

[15] = tested on: Escherichia coli; assay: Antibacterial activity against Escherichia coli ATCC 25922 after 18 hrs by microtiter dilution assay; conditions: ATCC 25922, 18 h; how it was run: as §2
[16] = tested on: Pseudomonas aeruginosa; assay: Potentiation of rifampicin-induced antibacterial activity against multidrug/extremely drug-resistant/colistin-susceptible Pseudomonas aeruginosa isolate 100036 assessed as fold reduction in rifampicin MIC at 4 ug/ml after 18 hrs by checkerboard assay relative to control
How it was run: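 Checkerboard in Mueller-Hinton broth, 10 × 7 matrix, with the adjuvant held at 4 µg/mL. Inoculum from a 0.5 McFarland suspension diluted 1:50; 18 h at 37 °C. Antibiotic MIC (lowest concentration with no growth) with adjuvant is compared with the antibiotic MIC alone, giving a fold reduction.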

[17] = tested on: Enterococcus faecium; assay: Antibacterial activity against Enterococcus faecium ATCC 27270 after 18 hrs by microtiter dilution assay; conditions: ATCC 27270, 18 h; how it was run: as §4
[18] = tested on: Pseudomonas aeruginosa; assay: Synergistic antibacterial activity against Pseudomonas aeruginosa PAO1 after 18 hrs in presence of gentamicin by checkerboard assay; conditions: PAO1, 18 h; how it was run: as §3
[19] = tested on: Pseudomonas aeruginosa; assay: Antibacterial activity against multidrug/extremely drug-resistant/colistin-susceptible Pseudomonas aeruginosa isolate P262-101856 infected in Galleria mellonella assessed as mortality at 75 mg/kg after 24 hrs relative to control; conditions: isolate P262-101856, 24 h
How it was run: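 Galleria mellonella larvae (about 250 mg, used within 7 days; 15 per group) were injected with 10 µL of XDR P. aeruginosa P262 at 1.0×10^3 CFU/mL. At 2 h they received a single 10 µL injection: monotherapy at 75 mg/kg, or combinations at 12.5+12.5 to 75+75 mg/kg. PBS vehicle served as control. Survival was scored over 24 h at 37 °C.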

[20] = tested on: Stenotrophomonas maltophilia; assay: Antibacterial activity against Stenotrophomonas maltophilia isolate CAN-ICU 62584 after 18 hrs by microtiter dilution assay; conditions: isolate CAN-ICU 62584, 18 h; how it was run: as §4
[21] = tested on: Pseudomonas aeruginosa; assay: Antibacterial activity against Pseudomonas aeruginosa ATCC 27853 after 18 hrs by microtiter dilution assay; conditions: ATCC 27853, 18 h; how it was run: as §4

Cl.Cl.Cl.Cl.Cl.Cl.Cl.NCCCC[C@H](N)C(=O)N(CCCCCCCCCCCCO[C@@H]1[C@@H](O[C@H]2O[C@H](CO)[C@@H](O)[C@H](N)[C@H]2O)[C@H](N)C[C@H](N)[C@H]1O[C@H]1O[C@H](CN)[C@@H](O)C[C@H]1N)Cc1c2ccccc2c(Cl)c2ccccc12
fractional inhibitory concentration index (FICI) [1]: 0.375
Activity [2]: Dose-dependent effect
fractional inhibitory concentration index (FICI) [3]: 0.156
Activity [4]: Active
fractional inhibitory concentration index (FICI) [5]: 1.125
MIC [6]: 32 µg/mL
MIC [7]: 1 µg/mL
fractional inhibitory concentration index (FICI) [8]: 0.094
mortality [9]: 100%
MIC [10]: 32 µg/mL
MIC [11]: 128 µg/mL
fractional inhibitory concentration index (FICI) [12]: 0.156
MIC [13]: 2 µg/mL
MIC [14]: 8 µg/mL
MIC [15]: 32 µg/mL
fold change (FC) [16]: 128
MIC [17]: 8 µg/mL
MIC [18]: 4 µg/mL
mortality at 75 mg/kg [19]: 100%
MIC [20]: > 128 µg/mL
MIC [21]: 32 µg/mL
